Test results reported in ChEMBL document CHEMBL3259731, “Design, synthesis, and biological evaluation of novel FAK scaffold inhibitors targeting the FAK-VEGFR3 protein-protein interaction” (Eur J Med Chem, 2014).
Counter-ions that a name gives are not always drawn. Calls of active or inactive are those of the source. The calls are words filed in the database; no cut-off is given here.

Tests used:
C8161 = assay: Cytotoxicity against human C8161 cells assessed as growth inhibition at 50 uM after 72 hrs by MTS assay; assay type: functional, cell-based
Method in brief: (§1)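 MTS assay. Cells kept in DMEM with 10% FBS, plated at 5000 cells/well and left to attach overnight, then exposed to compound (screening at 50 µM) for 72 h at 37 °C. MTS reagent added for about 1 h, then absorbance read at 570 nm. Viability normalized to DMSO/untreated controls. Three independent experiments, 3–5 replicate wells per concentration.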

MIA PaCa-2 [1] = assay: Cytotoxicity against human MIAPaCa2 cells transfected with retroviral expression vector pMSCV-LucSh assessed as growth inhibition at 50 uM after 72 hrs by MTS assay; assay type: functional, cell-based
Method in brief: (§2)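 Cells seeded at 5000/well, attached overnight, then given 50 µM of each analog for 72 h at 37 °C. MTS reagent added for about 1 h, absorbance read at 570 nm. Viability normalized to DMSO/untreated controls. Three independent experiments, each with 3–5 replicate wells per concentration. Cells kept in DMEM with 10% FBS.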

A-375 = assay: Cytotoxicity against human A375 cells assessed as growth inhibition at 50 uM after 72 hrs by MTS assay; assay type: functional, cell-based; method in brief: as §1
PANC-1 = assay: Cytotoxicity against human PANC1 cells transfected with retroviral expression vector pMSCV-LucSh assessed as growth inhibition at 50 uM after 72 hrs by MTS assay; assay type: functional, cell-based; method in brief: as §2
MDA-MB-231 = assay: Cytotoxicity against human MDA-MB-231 cells assessed as growth inhibition at 50 uM after 72 hrs by MTS assay; assay type: functional, cell-based; method in brief: as §1
U-87MG ATCC = assay: Cytotoxicity against human U87 cells assessed as growth inhibition at 50 uM after 72 hrs by MTS assay; assay type: functional, cell-based; method in brief: as §1
MCF7 [2] = assay: Cytotoxicity against human MCF7 cells overexpressing VEGFR-3/FAK assessed as inhibition of colony formation at >10 uM after 14 days by 1,9-dimethyl-methylene blue staining-based assay; assay type: functional, cell-based
Method in brief: (§3)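 Colony formation. 700 cells/well seeded with compound added immediately, then incubated at 37 °C for 10–14 days (legend: 14 days). Colonies stained for 1 h with 0.25% 1,9-dimethyl-methylene blue in 50% methanol, washed, dried and scanned. Duplicate wells, three independent experiments.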

[3] = target: T1, Focal adhesion kinase 1/vascular endothelial growth factor receptor 3 (Homo sapiens) (UniProt P35916+Q05397); assay: Inhibition of FAK/VEGFR-3 interaction in human MIAPaCa2 cells transfected with retroviral expression vector pMSCV-LucSh assessed as reduction in VEGFR3 pan-phosphorylated tyrosine level after 24 hrs by immunoprecipitation assay; assay type: cell-based; details: MIA PaCa-2
Method in brief: (§4)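 Cells treated at increasing doses for 24 h, then lysed in NP40 buffer with inhibitors. 500 or 800 µg lysate precleared, then immunoprecipitated with FAK 4.47 or VEGFR3 9D9, with isotype IgG and no-antibody controls, overnight with Protein A/G beads at 4 °C. Immunoblotted for pan-phosphotyrosine (4G10), total FAK and total VEGFR3. Bands quantified by densitometry.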

[4] = target: T1, Focal adhesion kinase 1/vascular endothelial growth factor receptor 3 (Homo sapiens); assay: Inhibition of FAK/VEGFR-3 interaction in human MIAPaCa2 cells transfected with retroviral expression vector pMSCV-LucSh assessed as decrease in levels of VEGFR3 and phosphorylated tyrosine residues associated with FAK protein after 24 hrs by densitometric analysis; assay type: cell-based; details: MIA PaCa-2; method in brief: as §4
[5] = target: T1, Focal adhesion kinase 1/vascular endothelial growth factor receptor 3 (Homo sapiens); assay: Inhibition of FAK/VEGFR-3 interaction in human MIAPaCa2 cells transfected with retroviral expression vector pMSCV-LucSh assessed as reduction in VEGFR3 pan-phosphorylated tyrosine level after 24 hrs by densitometric analysis; assay type: cell-based; details: MIA PaCa-2; method in brief: as §4
Focal adhesion kinase 1 [6] = target: T2, Focal adhesion kinase 1 (Homo sapiens, UniProt Q05397); assay: Binding affinity to biotinylated human FAK FAT domain by biolayer interoferometry
Method in brief: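 Bio-layer interferometry on super streptavidin biosensor tips, pre-wetted in buffer for a baseline before FAT protein immobilization. Association and dissociation measured over 210 s at two small-molecule concentrations. Kon, Koff and Kd derived from the kinetic fits.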
Target sequence in this assay (Q05397 whole entry, the tested form may be a part): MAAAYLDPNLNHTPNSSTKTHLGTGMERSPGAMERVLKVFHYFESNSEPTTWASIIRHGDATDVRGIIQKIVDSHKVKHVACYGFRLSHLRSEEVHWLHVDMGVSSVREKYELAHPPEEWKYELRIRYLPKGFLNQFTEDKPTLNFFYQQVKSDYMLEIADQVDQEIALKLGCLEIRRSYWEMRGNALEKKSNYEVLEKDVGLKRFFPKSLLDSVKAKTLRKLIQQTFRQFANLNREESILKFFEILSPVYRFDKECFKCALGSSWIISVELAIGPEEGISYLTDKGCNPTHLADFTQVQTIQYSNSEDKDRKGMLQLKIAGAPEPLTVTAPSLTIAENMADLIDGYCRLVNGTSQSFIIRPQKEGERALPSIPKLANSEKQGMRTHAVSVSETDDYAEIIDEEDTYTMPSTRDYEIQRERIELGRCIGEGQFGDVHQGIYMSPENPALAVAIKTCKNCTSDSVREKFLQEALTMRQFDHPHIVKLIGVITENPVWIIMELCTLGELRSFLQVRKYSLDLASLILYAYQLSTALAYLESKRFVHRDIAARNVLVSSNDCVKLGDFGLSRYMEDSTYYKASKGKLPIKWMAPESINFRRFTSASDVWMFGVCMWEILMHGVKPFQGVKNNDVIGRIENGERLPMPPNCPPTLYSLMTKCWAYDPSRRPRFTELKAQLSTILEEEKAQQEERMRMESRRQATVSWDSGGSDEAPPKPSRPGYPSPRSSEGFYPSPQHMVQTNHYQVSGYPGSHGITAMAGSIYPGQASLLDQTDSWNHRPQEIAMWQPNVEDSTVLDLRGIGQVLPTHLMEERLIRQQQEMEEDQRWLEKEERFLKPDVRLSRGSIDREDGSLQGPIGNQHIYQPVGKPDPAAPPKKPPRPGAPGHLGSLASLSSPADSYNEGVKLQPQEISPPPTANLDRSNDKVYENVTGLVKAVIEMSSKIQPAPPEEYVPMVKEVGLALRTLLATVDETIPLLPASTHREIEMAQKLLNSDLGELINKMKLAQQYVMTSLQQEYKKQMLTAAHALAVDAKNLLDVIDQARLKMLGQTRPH

MIA PaCa-2 [7] = assay: Cytotoxicity against human MIAPaCa2 cells transfected with retroviral expression vector pMSCV-LucSh assessed as inhibition of colony formation at >10 uM after 14 days by 1,9-dimethyl-methylene blue staining-based assay; assay type: functional, cell-based
Method in brief: (§5)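 700 cells/well seeded, and compound added at once at the specified concentrations. Incubated 10–14 days at 37 °C (figure legend gives 14 days). Colonies stained with 0.25% 1,9-dimethyl-methylene blue in 50% methanol for 1 h, washed, dried and scanned. Run in duplicate and repeated three times independently.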

[8] = target: T1, Focal adhesion kinase 1/vascular endothelial growth factor receptor 3 (Homo sapiens); assay: Inhibition of FAK/VEGFR-3 interaction in human MIAPaCa2 cells transfected with retroviral expression vector pMSCV-LucSh assessed as decrease in levels of VEGFR3 and phosphorylated tyrosine residues associated with FAK protein after 24 hrs by immunoprecipitation assay; assay type: cell-based; details: MIA PaCa-2; method in brief: as §4
[9] = target: Epidermal growth factor receptor (Homo sapiens) (UniProt P00533); assay: Inhibition of EGFR (unknown origin) at 1 uM by Z'-LYTE assay relative to control
Method in brief: (§6)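 Z'-LYTE SelectScreen single-point biochemical kinase assay, done by an outside service. Compound at 1 µM with 100 µM ATP in the reaction. Percent inhibition calculated per the Z'-LYTE analysis protocol, as the mean of two independent runs.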

MIA PaCa-2 [10] = assay: Induction of apoptosis in human MIAPaCa2 cells transfected with retroviral expression vector pMSCV-LucSh at 70 uM after 24 hrs by CellEvent/TMRM dye-based microscopic analysis; assay type: functional, cell-based
Method in brief: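 10,000 cells/well plated and adhered overnight, then drug added for 24 h. Stained with 5 µM CellEvent caspase-3/7 dye plus 2.5 µM TMRM in PBS, 30 min at 37 °C in the dark. Imaged by fluorescence microscopy, and bright-green apoptotic nuclei counted in 6–8 fields per condition. Percent apoptosis normalized to control, from three independent experiments, compared by Student t test.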

[11] = target: Protein-tyrosine kinase 2-beta (Homo sapiens) (UniProt Q14289); assay: Inhibition of PTK2B (unknown origin) at 1 uM by Z'-LYTE assay relative to control; method in brief: as §6
[12] = target: Insulin-like growth factor 1 receptor (Homo sapiens) (UniProt P08069); assay: Inhibition of IGF1R (unknown origin) at 1 uM by Z'-LYTE assay relative to control; method in brief: as §6
MCF7 [13] = assay: Cytotoxicity against human MCF7 cells overexpressing VEGFR-3/FAK assessed as inhibition of colony formation at 10 uM after 14 days by 1,9-dimethyl-methylene blue staining-based assay; assay type: functional, cell-based; method in brief: as §3
MCF7 [14] = assay: Induction of apoptosis in human MCF7 cells overexpressing VEGFR-3/FAK assessed as increase in caspase-3 cleavage after 24 hrs; assay type: functional, cell-based
Method in brief: (§7)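 MCF7-VEGFR3 cells grown to about 80% confluence, then given compound at the indicated concentrations for 24 h at 37 °C. Lysed in 1% NP40 buffer with phosphatase and protease inhibitors. 30 µg protein run by SDS-PAGE and immunoblotted with caspase-3 and PARP rabbit polyclonal antibodies, detected by ECL.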

MIA PaCa-2 [15] = assay: Induction of apoptosis in human MIAPaCa2 cells transfected with retroviral expression vector pMSCV-LucSh assessed as increase in caspase-3 cleavage after 24 hrs; assay type: functional, cell-based
Method in brief: (§8)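 Cells seeded to reach about 80% confluence at 24 h, then drug-treated at increasing doses for 24 h at 37 °C. Lysed in 1% NP40 buffer with protease and phosphatase inhibitors. 30 µg protein run on SDS gel and transferred to PVDF. Immunoblotted overnight at 4 °C with caspase-3 and PARP rabbit polyclonals for cleavage products. ECL detection.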

MIA PaCa-2 [16] = assay: Cytotoxicity against human MIAPaCa2 cells transfected with retroviral expression vector pMSCV-LucSh assessed as inhibition of colony formation at 10 uM after 14 days by 1,9-dimethyl-methylene blue staining-based assay; assay type: functional, cell-based; method in brief: as §5
[17] = target: Vascular endothelial growth factor receptor 3 (Homo sapiens) (UniProt P35916); assay: Inhibition of FLT4 (unknown origin) at 1 uM by Z'-LYTE assay relative to control
Method in brief: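 Z'-LYTE SelectScreen single-point biochemical kinase assay, run as a contracted service. Compound at 1 µM and ATP at 100 µM in the reaction. Percent inhibition calculated per the Z'-LYTE analysis protocol, given as the mean of two independent runs.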

Focal adhesion kinase 1 [18] = target: T2, Focal adhesion kinase 1; assay: Inhibition of PTK2 (unknown origin) at 1 uM by Z'-LYTE assay relative to control; method in brief: as §6
MCF7 [19] = assay: Cytotoxicity against human MCF7 cells overexpressing VEGFR-3/FAK after 72 hrs by MTS assay; assay type: functional, cell-based; method in brief: as §1
MCF7 [20] = assay: Induction of apoptosis in human MCF7 cells overexpressing VEGFR-3/FAK assessed as increase in PARP cleavage after 24 hrs; assay type: functional, cell-based; method in brief: as §7
MIA PaCa-2 [21] = assay: Induction of apoptosis in human MIAPaCa2 cells transfected with retroviral expression vector pMSCV-LucSh assessed as increase in PARP cleavage after 24 hrs; assay type: functional, cell-based; method in brief: as §8
[22] = target: T1, Focal adhesion kinase 1/vascular endothelial growth factor receptor 3 (Homo sapiens); assay: Inhibition of FAK/VEGFR-3 interaction in human MCF7 cells assessed as decrease in VEGFR3 protein level at 10 uM after 24 hrs by immunoprecipitation assay; assay type: cell-based
Method in brief: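 MCF7-VEGFR3 cells treated with selected analogs for 24 h, then lysed in NP40 buffer. FAK immunoprecipitated with clone 4.47 after preclearing, 2 h antibody binding and overnight incubation with Protein A/G beads at 4 °C. Co-precipitated VEGFR3 and total FAK detected by immunoblot on 7.5% gel.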

[23] = target: Vascular endothelial growth factor receptor 1 (Homo sapiens) (UniProt P17948); assay: Inhibition of FLT1 (unknown origin) at 1 uM by Z'-LYTE assay relative to control; method in brief: as §6
[24] = target: RAC-alpha serine/threonine-protein kinase (Homo sapiens) (UniProt P31749); assay: Inhibition of AKT1 (unknown origin) at 1 uM by Z'-LYTE assay relative to control; method in brief: as §6
[25] = target: Proto-oncogene tyrosine-protein kinase Src (Homo sapiens) (UniProt P12931); assay: Inhibition of SRC (unknown origin) at 1 uM by Z'-LYTE assay relative to control; method in brief: as §6
[26] = target: Vascular endothelial growth factor receptor 2 (Homo sapiens) (UniProt P35968); assay: Inhibition of KDR (unknown origin) at 1 uM by Z'-LYTE assay relative to control; method in brief: as §6
[27] = target: Platelet-derived growth factor receptor alpha (Homo sapiens) (UniProt P16234); assay: Inhibition of PDGFRA (unknown origin) at 1 uM by Z'-LYTE assay relative to control; method in brief: as §6

T1 sequence (P35916 whole entry, looked up): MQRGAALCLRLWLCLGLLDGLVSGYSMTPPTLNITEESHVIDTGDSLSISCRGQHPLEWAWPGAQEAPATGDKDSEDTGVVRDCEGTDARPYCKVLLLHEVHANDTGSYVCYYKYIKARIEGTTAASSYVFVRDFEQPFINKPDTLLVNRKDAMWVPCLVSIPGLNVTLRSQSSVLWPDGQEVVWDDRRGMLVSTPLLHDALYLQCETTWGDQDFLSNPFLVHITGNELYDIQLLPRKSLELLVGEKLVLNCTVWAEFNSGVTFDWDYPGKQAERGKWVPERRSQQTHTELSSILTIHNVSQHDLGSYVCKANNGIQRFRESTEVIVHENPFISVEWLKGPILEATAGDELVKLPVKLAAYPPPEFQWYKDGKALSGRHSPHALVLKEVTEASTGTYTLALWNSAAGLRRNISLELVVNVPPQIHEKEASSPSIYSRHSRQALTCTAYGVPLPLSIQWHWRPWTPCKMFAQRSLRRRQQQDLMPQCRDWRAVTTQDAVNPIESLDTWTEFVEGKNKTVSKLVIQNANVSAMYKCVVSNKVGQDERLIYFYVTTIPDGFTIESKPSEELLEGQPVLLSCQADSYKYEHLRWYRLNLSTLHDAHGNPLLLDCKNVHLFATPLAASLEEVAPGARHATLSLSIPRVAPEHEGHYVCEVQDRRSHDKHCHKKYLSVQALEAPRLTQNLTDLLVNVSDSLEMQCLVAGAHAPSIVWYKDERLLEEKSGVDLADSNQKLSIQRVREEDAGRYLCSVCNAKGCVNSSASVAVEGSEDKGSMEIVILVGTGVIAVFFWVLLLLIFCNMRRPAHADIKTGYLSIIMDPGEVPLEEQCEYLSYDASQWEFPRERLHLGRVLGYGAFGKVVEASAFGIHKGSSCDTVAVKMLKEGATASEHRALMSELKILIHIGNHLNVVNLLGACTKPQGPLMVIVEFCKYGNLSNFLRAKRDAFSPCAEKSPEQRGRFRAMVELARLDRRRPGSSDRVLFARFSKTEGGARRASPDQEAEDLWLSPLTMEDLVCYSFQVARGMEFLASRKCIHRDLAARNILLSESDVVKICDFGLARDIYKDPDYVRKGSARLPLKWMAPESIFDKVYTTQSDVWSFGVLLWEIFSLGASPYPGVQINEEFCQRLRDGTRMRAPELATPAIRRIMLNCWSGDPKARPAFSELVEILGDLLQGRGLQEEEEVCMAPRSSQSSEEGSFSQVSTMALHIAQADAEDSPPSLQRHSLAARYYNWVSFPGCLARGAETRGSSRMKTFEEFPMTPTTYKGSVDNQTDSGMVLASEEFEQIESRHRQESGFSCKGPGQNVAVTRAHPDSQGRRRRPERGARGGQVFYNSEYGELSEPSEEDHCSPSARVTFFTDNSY
T1 sequence (Q05397 whole entry, looked up): as the sequence (Q05397 whole entry, the tested form may be a part) above
Sequence of Vascular endothelial growth factor receptor 3 (Homo sapiens) (P35916 whole entry): as the sequence (P35916 whole entry, looked up) above
Sequence of Vascular endothelial growth factor receptor 2 (Homo sapiens) (P35968 whole entry): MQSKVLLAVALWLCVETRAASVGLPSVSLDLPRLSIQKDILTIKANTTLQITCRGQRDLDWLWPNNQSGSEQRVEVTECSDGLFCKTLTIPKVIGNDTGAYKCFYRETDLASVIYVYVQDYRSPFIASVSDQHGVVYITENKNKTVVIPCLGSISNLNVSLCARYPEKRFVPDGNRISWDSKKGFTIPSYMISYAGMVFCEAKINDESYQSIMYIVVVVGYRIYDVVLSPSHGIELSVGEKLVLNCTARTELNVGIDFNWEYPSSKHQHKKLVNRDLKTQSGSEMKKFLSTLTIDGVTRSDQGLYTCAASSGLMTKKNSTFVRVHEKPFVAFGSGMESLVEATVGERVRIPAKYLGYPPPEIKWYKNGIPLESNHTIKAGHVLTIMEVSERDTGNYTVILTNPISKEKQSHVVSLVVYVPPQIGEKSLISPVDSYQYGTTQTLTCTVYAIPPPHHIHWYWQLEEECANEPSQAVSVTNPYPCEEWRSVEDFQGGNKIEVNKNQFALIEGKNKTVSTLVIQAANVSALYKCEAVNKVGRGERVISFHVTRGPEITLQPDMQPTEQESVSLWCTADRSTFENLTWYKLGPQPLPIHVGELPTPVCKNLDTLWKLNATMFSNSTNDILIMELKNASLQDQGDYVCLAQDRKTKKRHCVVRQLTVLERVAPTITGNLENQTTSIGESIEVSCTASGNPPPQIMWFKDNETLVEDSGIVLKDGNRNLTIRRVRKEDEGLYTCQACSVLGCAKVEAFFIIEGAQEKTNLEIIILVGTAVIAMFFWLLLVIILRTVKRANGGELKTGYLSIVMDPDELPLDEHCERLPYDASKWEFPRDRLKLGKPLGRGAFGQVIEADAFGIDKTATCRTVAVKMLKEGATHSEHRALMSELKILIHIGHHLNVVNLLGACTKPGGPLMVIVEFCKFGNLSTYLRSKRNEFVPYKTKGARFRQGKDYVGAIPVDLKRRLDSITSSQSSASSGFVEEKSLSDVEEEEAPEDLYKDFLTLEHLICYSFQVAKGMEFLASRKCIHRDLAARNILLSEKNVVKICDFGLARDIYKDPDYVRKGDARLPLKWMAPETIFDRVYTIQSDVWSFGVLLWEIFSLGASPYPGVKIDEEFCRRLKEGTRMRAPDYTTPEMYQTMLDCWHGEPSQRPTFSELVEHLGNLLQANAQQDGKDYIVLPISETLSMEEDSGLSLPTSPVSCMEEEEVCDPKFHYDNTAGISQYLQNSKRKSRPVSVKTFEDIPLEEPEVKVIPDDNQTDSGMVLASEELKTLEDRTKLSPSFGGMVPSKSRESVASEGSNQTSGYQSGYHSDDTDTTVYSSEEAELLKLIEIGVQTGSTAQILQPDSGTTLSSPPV
Sequence of RAC-alpha serine/threonine-protein kinase (Homo sapiens) (P31749 whole entry): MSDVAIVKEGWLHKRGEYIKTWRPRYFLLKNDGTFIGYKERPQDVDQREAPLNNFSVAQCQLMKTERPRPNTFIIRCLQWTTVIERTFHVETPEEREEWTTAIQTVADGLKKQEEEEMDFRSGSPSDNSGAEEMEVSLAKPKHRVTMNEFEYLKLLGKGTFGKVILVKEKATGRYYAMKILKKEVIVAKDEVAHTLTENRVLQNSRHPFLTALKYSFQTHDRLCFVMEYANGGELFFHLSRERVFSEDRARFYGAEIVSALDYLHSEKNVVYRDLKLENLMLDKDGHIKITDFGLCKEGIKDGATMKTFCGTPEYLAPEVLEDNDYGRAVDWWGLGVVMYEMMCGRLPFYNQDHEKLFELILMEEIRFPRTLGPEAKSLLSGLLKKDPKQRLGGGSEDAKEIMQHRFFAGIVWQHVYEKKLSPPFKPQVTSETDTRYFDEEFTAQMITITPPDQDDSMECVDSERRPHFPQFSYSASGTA
Sequence of Proto-oncogene tyrosine-protein kinase Src (Homo sapiens) (P12931 2-536 limits assumed): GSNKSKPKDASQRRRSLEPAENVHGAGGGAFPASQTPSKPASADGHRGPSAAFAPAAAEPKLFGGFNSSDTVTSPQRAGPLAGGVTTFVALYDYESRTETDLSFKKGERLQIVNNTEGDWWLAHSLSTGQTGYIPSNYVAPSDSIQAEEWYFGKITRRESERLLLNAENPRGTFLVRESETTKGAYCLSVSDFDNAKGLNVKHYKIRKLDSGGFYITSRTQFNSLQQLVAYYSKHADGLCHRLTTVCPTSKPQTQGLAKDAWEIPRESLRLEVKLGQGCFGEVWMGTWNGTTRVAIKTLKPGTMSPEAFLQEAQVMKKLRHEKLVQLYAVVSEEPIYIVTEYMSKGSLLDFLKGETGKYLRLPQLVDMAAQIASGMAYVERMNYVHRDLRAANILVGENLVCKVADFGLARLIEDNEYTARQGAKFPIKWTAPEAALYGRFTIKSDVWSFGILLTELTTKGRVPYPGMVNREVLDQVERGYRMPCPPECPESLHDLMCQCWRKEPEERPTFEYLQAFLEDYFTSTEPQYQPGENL

SMILES: CCCN(CCN(C)C)c1ccccn1
- growth inhibition (GI) (C8161): inactive
- growth inhibition (GI) (MIA PaCa-2 [1]): inactive
- growth inhibition (GI) (A-375): inactive
- growth inhibition (GI) (PANC-1): inactive
- growth inhibition (GI) (MDA-MB-231): inactive
- growth inhibition (GI) (U-87MG ATCC): inactive

SMILES: CN(C)CCN(Cc1ccc(Cl)cc1)c1ccccn1 [CHLORPYRAMIN HYDROCHLORIDE]
- inhibition (MCF7 [2]): Active
- inhibition [3]: Dose-dependent effect
- inhibition [4]: Dose-dependent effect
- inhibition [5]: Dose-dependent effect
- Kd (Focal adhesion kinase 1 [6]): 0.57 µM
- inhibition (MIA PaCa-2 [7]): Active
- inhibition [8]: Dose-dependent effect

SMILES: CCCCCCN(CCN(C)C)c1ccccc1
- growth inhibition (GI) (C8161): inactive
- growth inhibition (GI) (MIA PaCa-2 [1]): inactive
- growth inhibition (GI) (A-375): inactive
- growth inhibition (GI) (PANC-1): inactive
- growth inhibition (GI) (MDA-MB-231): inactive
- growth inhibition (GI) (U-87MG ATCC): inactive

SMILES: CN(C)CCN(Cc1ccc(Cl)cc1)c1ccc2ccccc2n1
- inhibition [9]: 4%
- Activity (MIA PaCa-2 [10]): Active
- inhibition [11]: 0%
- inhibition [12]: 11%
- inhibition (MCF7 [13]): Active
- Activity (MCF7 [14]): Dose-dependent effect
- inhibition [3]: Dose-dependent effect
- Activity (MIA PaCa-2 [15]): Dose-dependent effect
- growth inhibition (GI) (MIA PaCa-2 [1]): Active
- inhibition (MIA PaCa-2 [16]): Active
- inhibition [4]: Dose-dependent effect
- inhibition [17]: 4%
- inhibition (Focal adhesion kinase 1 [18]): 13%
- Activity (MCF7 [19]): Active
- inhibition [5]: Dose-dependent effect
- Activity (MCF7 [20]): Dose-dependent effect
- Kd (Focal adhesion kinase 1 [6]): 0.018 µM
- growth inhibition (GI) (PANC-1): Active
- Activity (MIA PaCa-2 [21]): Dose-dependent effect
- inhibition [22]: Active
- inhibition [23]: 1%
- inhibition [24]: 7%
- inhibition [8]: Dose-dependent effect
- inhibition [25]: 3%
- inhibition [26]: 14%
- inhibition [27]: 8%
